Assay results reported in ChEMBL document CHEMBL4425134, “Analogs of the ATP-Sensitive Potassium (KATP) Channel Opener Cromakalim with in Vivo Ocular Hypotensive Activity” (J Med Chem, 2016).
Activity calls are given as the source filed them. No cut-off for these calls is given here.

Key:
Mus musculus [1] = assay: Antiglaucoma activity in normotensive C57BL/6 mouse assessed as reduction in intraocular pressure at 5 mM administered topically as solution in mixture of DMSO, cremophor EL and PBS once daily as bolus dose to one eye for 5 days measured up to 23 hrs post daily administration by tonometer; assay type: functional
How it was run: (§1)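 Following baseline IOP, C57BL/6 mice were dosed topically once daily with a 5 µl bolus to one eye. Dexromakalim was given for 6 days, then levromakalim for 5 days. Each was made as a 100 mM DMSO stock diluted to 5 mM with 10% cremophor EL in PBS. IOP was read by rebound tonometer versus the vehicle-treated contralateral eye.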

Mus musculus [2] = assay: Antiglaucoma activity in normotensive C57BL/6 mouse assessed as reduction in intraocular pressure at 5 mM compound solution in PBS administered topically once daily as bolus dose to one eye for 6 days measured up to 23 hrs post daily administration by tonometer; assay type: functional
How it was run: (§2)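 Mice received a 5 mM solution in PBS as a 5 µl topical bolus to one eye once daily for 6 days, with PBS to the contralateral eye. IOP was read by rebound tonometer in conscious mice at 1, 4 and 23 h post-dose and averaged. Values are expressed as treated minus control eye. Readings continued after treatment stopped. n=10 (days 1–9), n=6 (days 10–12).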

Mus musculus [3] = assay: Antiglaucoma activity in normotensive C57BL/6 mouse assessed as reduction in intraocular pressure at 5 mM administered topically as solution in PBS once daily as bolus dose to contralateral eye for 5 days followed by 5 mM sodium (3S,4R)-6-cyano-2,2-dimethyl-4-(2-oxopyrrolidin-1-yl)chroman-3-yl phosphate treatment for 5 days by tonometer; assay type: functional
How it was run: (§3)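 C57BL/6 mice received sequential once-daily topical 5 µl boluses of 5 mM enantiomers dissolved in PBS to one eye, with vehicle to the contralateral eye. IOP was read by rebound tonometer in conscious mice at 1, 4 and 23 h post-dose, averaged, and expressed relative to the vehicle eye. n=10.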

[4] = (§4) Toxicity in normotensive C57BL/6 mouse assessed as effect on cell structure in aqueous humor outflow pathway at 5 mM administered topically as solution in PBS once daily as bolus dose to contralateral eye for 5 days by hematoxylin and eosin staining based transmission electron microscopic analysis; assay type: organism-based; details: in vivo, topical_or_ocular, 120 h, 5000 µM
[5] = (§5) Toxicity in normotensive C57BL/6 mouse assessed as effect on cell number in aqueous humor outflow pathway at 5 mM administered topically as solution in PBS once daily as bolus dose to contralateral eye for 5 days by hematoxylin and eosin staining based transmission electron microscopic analysis; assay type: organism-based; details: in vivo, topical_or_ocular, 120 h, 5000 µM
[6] = Stability in D2O solution assessed as compound decomposition after 1 week by 1H NMR analysis; assay type: physicochemical; details: 168 h
[7] = Stability in D2O solution assessed as compound decomposition after 1 week by 31P NMR analysis; assay type: physicochemical; details: 168 h
Mus musculus [8] = assay: Antiglaucoma activity in normotensive C57BL/6 mouse assessed as reduction in intraocular pressure at 2.5 mM compound solution in PBS administered topically once daily as bolus dose to contralateral eye for 7 days measured up to 23 hrs post daily administration by tonometer; assay type: functional
How it was run: (§6)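 C57BL/6 retired breeders (>7 months old) received a 5 µl bolus of 2.5 mM solution in PBS topically to one eye once daily for 7 consecutive days, with PBS to the contralateral eye. IOP was measured in conscious, non-anesthetized mice by hand-held rebound tonometer at 1, 4 and 23 h after dosing. Daily IOP is the mean of the three readings, expressed as treated minus vehicle eye (mm Hg). n=10 (days 1–10), n=6 after.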

Mus musculus [9] = assay: Antiglaucoma activity in normotensive C57BL/6 mouse assessed as reduction in intraocular pressure at 5 mM administered topically as solution in mixture of DMSO, cremophor EL and PBS once daily as bolus dose to contralateral eye for 5 days pretreated with 5 mM dexcromakalim for 6 days by tonometer; assay type: functional; how it was run: as §1
[10] = as §4, with “solution in mixture of DMSO, cremophor EL and PBS once” for “solution in PBS once”; assay type: organism-based; details: in vivo, topical_or_ocular, 120 h, 5000 µM
[11] = as §5, with “solution in mixture of DMSO, cremophor EL and PBS once” for “solution in PBS once”; assay type: organism-based; details: in vivo, topical_or_ocular, 120 h, 5000 µM
Mus musculus [12] = assay: Antiglaucoma activity in normotensive C57BL/6 mouse assessed as reduction in intraocular pressure at 5 mM administered topically as solution in mixture of DMSO, cremophor EL and PBS once daily as bolus dose to one eye for 6 days followed by 5 mM levcromakalim treatment for 5 days by tonometer; assay type: functional; how it was run: as §1
[13] = (§7) Toxicity in normotensive C57BL/6 mouse assessed as effect on cell structure in aqueous humor outflow pathway at 5 mM administered topically as solution in mixture of DMSO, cremophor EL and PBS once daily as bolus dose to one eye for 6 days by hematoxylin and eosin staining based transmission electron microscopic analysis; assay type: organism-based; details: in vivo, topical_or_ocular, 144 h, 5000 µM
[14] = as §7, with “number” for “structure”; assay type: organism-based; details: in vivo, topical_or_ocular, 144 h, 5000 µM
Mus musculus [15] = assay: Antiglaucoma activity in normotensive C57BL/6 mouse assessed as reduction in intraocular pressure at 5 mM compound solution in PBS administered topically once daily as bolus dose to one eye for 6 days measured up to 72 hrs post treatment by tonometer; assay type: functional, organism-based; how it was run: as §2
Oryctolagus cuniculus [16] = assay: (§8) Antiglaucoma activity in normotensive Dutch-belted pigmented rabbit assessed as reduction in intraocular pressure at 2.5 mM administered topically as solution in PBS once daily as bolus dose to contralateral eye for 4 days followed by 5 mM compound treatment for 4 days measured up to 23 hrs post daily administration by tonometer; assay type: functional
How it was run: (§9)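 In normotensive Dutch-belted pigmented rabbits, a PBS solution was applied topically as a 50 µL bolus to one eye once daily: 2.5 mM for 4 days, then 5 mM for 4 days. IOP was measured at 1, 4 and 23 h after each dose and averaged. Values are the absolute difference between treated and control eyes (mmHg).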

Oryctolagus cuniculus [17] = assay: as §8, with “5” for “2.5”, “pretreated with 2.5” for “followed by 5”, “compound” for “compound treatment”; assay type: functional; how it was run: as §9
[18] = Prodrug activation in buffer containing ZnCl2, MgCl2 and sodium glycine assessed as alkaline phosphatase (unknown origin)-mediated levcromakalim formation; details: human
[19] = Toxicity in normotensive C57BL/6 mouse assessed as alteration in morphology of aqueous humor outflow pathway at 2.5 mM compound solution in PBS administered topically once daily as bolus dose to contralateral eye for 7 days by hematoxylin and eosin staining based transmission electron microscopic analysis; assay type: organism-based; details: in vivo, topical_or_ocular, 168 h, 2500 µM
How it was run: (§10)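 After once-daily topical dosing of C57BL/6 mice with 2.5 mM in PBS (5 µl), some animals were sacrificed. Aqueous outflow pathway tissues (trabecular meshwork, Schlemm's canal) were examined by hematoxylin and eosin stained sections and by transmission electron microscopy. Cell structure and number were compared with vehicle-treated eyes.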

[20] = as §4, with “at 2.5” for “at 5”, “mM compound” for “mM administered topically as”, “PBS administered topically” for “PBS”, “for 7” for “for 5”; assay type: organism-based; details: in vivo, topical_or_ocular, 168 h, 2500 µM; how it was run: as §10
[21] = as §5, with “at 2.5” for “at 5”, “mM compound” for “mM administered topically as”, “PBS administered topically” for “PBS”, “for 7” for “for 5”; assay type: organism-based; details: in vivo, topical_or_ocular, 168 h, 2500 µM; how it was run: as §10
Mus musculus [22] = assay: Antiglaucoma activity in normotensive C57BL/6 mouse assessed as reduction in intraocular pressure at 5 mM administered topically as solution in PBS once daily as bolus dose to contralateral eye for 5 days pretreated with 5 mM sodium (3R,4S)-6-cyano-2,2-dimethyl-4-(2-oxopyrrolidin-1-yl)chroman-3-yl phosphate for 5 days by tonometer; assay type: functional; how it was run: as §3
Mus musculus [23] = assay: Antiglaucoma activity in normotensive C57BL/6 mouse assessed as reduction in intraocular pressure at 2.5 mM compound solution in PBS administered topically once daily as bolus dose to contralateral eye for 7 days measured up to 48 hrs after cessation of drug treatment by tonometer; assay type: functional, organism-based; how it was run: as §6
[24] = Solubility in water at 10 mg/ml; assay type: physicochemical; details: buffer
[25] = Stability of compound in D2O solution; assay type: physicochemical

CC1(C)Oc2ccc(C#N)cc2[C@@H](N2CCCC2=O)[C@@H]1O (racemic) [LEVCROMAKALIM] gave an Activity (Mus musculus [1]) of 3.19 mmHg.

For CC(C)C[C@@H](NC(=O)CN)C(=O)O[C@H]1[C@H](N2CCCC2=O)c2cc(C#N)ccc2OC1(C)C, the Activity (Mus musculus [2]) was 1.57 mmHg.

For CC1(C)Oc2ccc(C#N)cc2[C@H](N2CCCC2=O)[C@H]1OP(=O)([O-])[O-].[Na+].[Na+], the Activity (Mus musculus [3]) was 0.14 mmHg, the Activity [4] was “Non-Toxic” and the Activity [5] was “Non-Toxic”.

In the case of CC1(C)Oc2ccc(C#N)cc2[C@@H](N2CCCC2=O)[C@@H]1OCOP(=O)([O-])[O-].[Na+].[Na+] (racemic), the Stability [6] is reported as “Stable”, the Stability [7] is reported as “Stable” and the Activity (Mus musculus [8]) is reported as 1.81 mmHg.

For CC1(C)Oc2ccc(C#N)cc2[C@@H](N2CCCC2=O)[C@@H]1O [LEVCROMAKALIM], the Activity (Mus musculus [9]) was 3.37 mmHg, the Activity [10] was “Non-Toxic” and the Activity [11] was “Non-Toxic”.

With CC1(C)Oc2ccc(C#N)cc2[C@H](N2CCCC2=O)[C@H]1O [(-)-CROMAKALIM] the Activity (Mus musculus [12]) was 0.73 mmHg, the Activity [13] was “Non-Toxic” and the Activity [14] was “Non-Toxic”.

In the case of CC1(C)Oc2ccc(C(F)(F)F)cc2[C@@H](N2CCCC2=O)[C@@H]1OP(=O)([O-])[O-].[Na+].[Na+], the Activity (Mus musculus [2]) is reported as 3.91 mmHg, the Activity (Mus musculus [15]) is reported as “Active” and the Activity (Oryctolagus cuniculus [16]) is reported as 1.06 mmHg. The Activity (Oryctolagus cuniculus [17]) was 1.6 mmHg.

For CC1(C)Oc2ccc(C#N)cc2[C@@H](N2CCCC2=O)[C@@H]1OP(=O)([O-])[O-].[Na+].[Na+], the Drug metabolism [18] was “Metabolite_Detected”, the Activity (Mus musculus [8]) was 3.14 mmHg and the Activity [19] was “Non-Toxic”. For the same compound, the Activity [20] was “Non-Toxic”, the Activity [21] was “Non-Toxic” and the Activity [4] was “Non-Toxic”. The Activity [5] was “Non-Toxic”, the Activity (Mus musculus [22]) was 3.82 mmHg and the Activity (Oryctolagus cuniculus [16]) was 2.02 mmHg. For the same compound, the Activity (Oryctolagus cuniculus [17]) was 2.26 mmHg.

In the case of CC1(C)Oc2ccc(C#N)cc2[C@@H](N2CCCC2=O)[C@@H]1OP(=O)(O)O, the Activity (Mus musculus [23]) is reported as “inactive”.

For CC1(C)Oc2ccc(C#N)cc2[C@@H](N2CCCC2=O)[C@@H]1OP(=O)([O-])[O-].[Na+].[Na+] (racemic), the solubility [24] was “Soluble”, the Stability [25] was greater than 6 months and the Activity (Mus musculus [8]) was 2.5 mmHg.

Compound CC(C)C[C@H](NC(=O)CN)C(=O)O[C@H]1[C@H](N2CCCC2=O)c2cc(C#N)ccc2OC1(C)C has an Activity (Mus musculus [2]) of 2.45 mmHg.

Compound CC(C)C[C@H](NC(=O)CN)C(=O)OCO[C@H]1[C@H](N2CCCC2=O)c2cc(C#N)ccc2OC1(C)C has an Activity (Mus musculus [2]) of 1.93 mmHg.
